Measurements: ChEMBL document CHEMBL2331117 (J Med Chem, 2013)

Experiments:
Mus musculus [1] = test: In vivo inhibition of mTORC1-mediated phosphorylation of 4EBP1 at ([…]) in human MCF7 cells xenografted into athymic nude mouse at 100 mg/kg, po after 32 hrs by Western blotting analysis relative to control; format: functional; conditions: MCF7, 32 h
Mus musculus [2] = test: In vivo inhibition of mTORC1-mediated phosphorylation of 4EBP1 at ([…]) in human MCF7 cells xenografted into athymic nude mouse at 100 mg/kg, po after 24 hrs by Western blotting analysis relative to control; format: functional; conditions: MCF7, 24 h
Mus musculus [3] = test: In vivo inhibition of mTORC1-mediated phosphorylation of pS6 at (serine 240/244) in human MCF7 cells xenografted into athymic nude mouse at 100 mg/kg, po after 16 hrs by Western blotting analysis relative to control; format: functional; conditions: MCF7, 16 h
Procedure, shortened: (§1)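 MCF-7 cells (DMEM, 10% FBS) were implanted subcutaneously at 5 × 10^6 cells in 50% cold HBSS/50% growth-factor-reduced matrigel into the hindflank of 5−8 week old female nude mice. At tumor size 40−150 mg, mice received a single oral dose of 100 mg/kg. Tumor lysates were pooled per group. Phospho-AKT (S473, T308), p70S6K (T389), S6 (S240/244) and 4E-BP1 (T37/46) were measured by Western blot normalized to α-tubulin.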

Mus musculus [4] = test: In vivo inhibition of mTORC2-mediated phosphorylation of AKT at serine 473 in human MCF7 cells xenografted into athymic nude mouse at 100 mg/kg, po after 8 hrs by Western blotting analysis relative to control; format: functional; conditions: MCF7, 8 h; procedure, shortened: as §1
Mus musculus [5] = test: In vivo inhibition of mTORC2-mediated phosphorylation of AKT at serine 473 in human MCF7 cells xenografted into athymic nude mouse at 100 mg/kg, po after 4 hrs by Western blotting analysis relative to control; format: functional; conditions: MCF7, 4 h; procedure, shortened: as §1
[6] = Drug uptake in tumor of athymic mouse xenografted with human PC3 cells at 100 mg/kg, po after 24 hrs; format: ADME, organism-based, Neoplasm, PC-3; design: dose 100 mg/kg, route oral; conditions: read-out: Drug uptake
Procedure, shortened: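 PC-3 cells (3 × 10⁶, passages 10–14, in ice-cold HBSS) were implanted sc in 5–8 week old male nude mice. Tumors of 200–500 mg received a single oral 100 mg/kg dose. Plasma and tumor were collected at 1, 4, 8, 16, 24 and 32 h and homogenized in buffer. Lysates were pooled per group (n = 5), and phospho-proteins were measured by Western blot normalized to α-tubulin.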

[7] = Plasma concentration in athymic mouse plasma xenografted with human PC3 cells at 100 mg/kg, po after 8 hrs; format: ADME, organism-based, PC-3; design: dose 100 mg/kg, route oral
[8] = Plasma concentration in athymic mouse plasma xenografted with human PC3 cells at 100 mg/kg, po after 4 hrs; format: ADME, organism-based, PC-3; design: dose 100 mg/kg, route oral
[9] = Oral bioavailability in athymic nude mouse at 10 mg/kg; format: ADME, organism-based; conditions: in vivo
Procedure, shortened: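 For single-dose PK, compound was given intravenously and by oral gavage as a solution in EPW (5% ethanol/45% PEG400/water + 1:2 HCl m/m). Doses were 10 mg/kg in female athymic nude mice and 3 mg/kg in female CD rats and male beagle dogs.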

[10] = Half life in Beagle dog at 3 mg/kg, iv; format: ADME, organism-based, Canis lupus familiaris; design: dose 3 mg/kg, route intravenous; conditions: in vivo
Procedure, shortened: (§2)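 Single-dose PK: female athymic nude mice (10 mg/kg), female CD rats and male beagle dogs (3 mg/kg), male cynomolgus monkeys (3 mg/kg), given iv and by oral gavage. Solution in EPW (5% ethanol/45% PEG400/water), with 1:2 HCl (m/m) for mouse, rat and dog and 1:1.5 HCl (m/m) for monkey. Plasma levels followed over 24 h.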

[11] = Half life in athymic nude mouse at 10 mg/kg, iv; format: ADME, organism-based; design: dose 10 mg/kg, route intravenous; conditions: in vivo; procedure, shortened: as §2
[12] = AUC (0 to infinity) in Beagle dog at 3 mg/kg, iv; format: ADME, organism-based, Canis lupus familiaris; design: time infinity, dose 3 mg/kg, route intravenous; conditions: plasma; procedure, shortened: as §2
[13] = Cmax in Beagle dog at 3 mg/kg, iv; format: ADME, organism-based, Canis lupus familiaris; design: dose 3 mg/kg, route intravenous; conditions: in vivo; procedure, shortened: as §2
MCF7 = test: Antitumor activity against human MCF7 cells xenografted in athymic nude mouse at 50 mg/kg, po qd for 14 days relative to control; format: functional
Procedure, shortened: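 Female athymic nude (NCr) mice, 5–8 weeks old, bearing subcutaneous MCF-7 tumors staged at 100–200 mg. Compound given orally qd for 14 days at 50 or 100 mg/kg as a solution/fine suspension in water with a 1:1 molar ratio of 1 N HCl. Caliper tumor mass = length × width²/2, measured twice weekly; body mass recorded daily.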

[14] = Plasma protein binding in human at 5 uM; format: ADME, cell-free; conditions: read-out: PPB (converted)
Cytochrome P450 2C9 = Cytochrome P450 2C9 (Homo sapiens, UniProt P11712); test: Inhibition of CYP2C9 (unknown origin); format: ADME
Sequence of Cytochrome P450 2C9 (P11712 whole entry): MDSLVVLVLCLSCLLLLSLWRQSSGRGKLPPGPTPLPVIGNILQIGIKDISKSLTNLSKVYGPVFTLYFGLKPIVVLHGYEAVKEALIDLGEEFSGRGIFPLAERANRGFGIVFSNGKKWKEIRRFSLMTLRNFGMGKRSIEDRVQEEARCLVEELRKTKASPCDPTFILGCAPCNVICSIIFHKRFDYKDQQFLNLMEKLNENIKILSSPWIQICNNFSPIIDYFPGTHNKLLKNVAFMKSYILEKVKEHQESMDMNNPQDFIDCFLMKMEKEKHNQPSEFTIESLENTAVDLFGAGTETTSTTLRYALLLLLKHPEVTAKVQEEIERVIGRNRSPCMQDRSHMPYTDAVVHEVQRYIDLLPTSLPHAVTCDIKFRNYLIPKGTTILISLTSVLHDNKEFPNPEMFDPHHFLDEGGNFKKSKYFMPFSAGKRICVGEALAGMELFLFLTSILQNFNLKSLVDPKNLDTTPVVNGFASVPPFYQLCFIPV

Cytochrome P450 3A4 = Cytochrome P450 3A4 (Homo sapiens, UniProt P08684); test: Inhibition of CYP3A4 (unknown origin); format: ADME
Sequence of Cytochrome P450 3A4 (P08684 whole entry): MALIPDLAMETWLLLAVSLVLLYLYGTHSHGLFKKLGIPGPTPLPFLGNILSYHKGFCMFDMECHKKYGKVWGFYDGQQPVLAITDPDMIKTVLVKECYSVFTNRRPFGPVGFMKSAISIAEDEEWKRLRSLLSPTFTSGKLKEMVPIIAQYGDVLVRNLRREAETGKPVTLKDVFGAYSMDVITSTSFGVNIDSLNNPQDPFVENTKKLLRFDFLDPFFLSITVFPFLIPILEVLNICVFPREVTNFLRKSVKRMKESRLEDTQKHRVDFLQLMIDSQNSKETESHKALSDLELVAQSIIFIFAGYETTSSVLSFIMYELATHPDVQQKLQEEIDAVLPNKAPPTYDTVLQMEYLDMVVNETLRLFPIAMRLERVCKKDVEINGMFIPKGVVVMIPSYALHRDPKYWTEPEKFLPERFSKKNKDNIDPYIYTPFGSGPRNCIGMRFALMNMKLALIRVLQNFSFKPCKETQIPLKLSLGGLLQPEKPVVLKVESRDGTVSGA

[15] = molecular target: Mast/stem cell growth factor receptor Kit (Homo sapiens, UniProt P10721); test: Inhibition of KIT (unknown origin)
Sequence of Mast/stem cell growth factor receptor Kit (P10721 whole entry): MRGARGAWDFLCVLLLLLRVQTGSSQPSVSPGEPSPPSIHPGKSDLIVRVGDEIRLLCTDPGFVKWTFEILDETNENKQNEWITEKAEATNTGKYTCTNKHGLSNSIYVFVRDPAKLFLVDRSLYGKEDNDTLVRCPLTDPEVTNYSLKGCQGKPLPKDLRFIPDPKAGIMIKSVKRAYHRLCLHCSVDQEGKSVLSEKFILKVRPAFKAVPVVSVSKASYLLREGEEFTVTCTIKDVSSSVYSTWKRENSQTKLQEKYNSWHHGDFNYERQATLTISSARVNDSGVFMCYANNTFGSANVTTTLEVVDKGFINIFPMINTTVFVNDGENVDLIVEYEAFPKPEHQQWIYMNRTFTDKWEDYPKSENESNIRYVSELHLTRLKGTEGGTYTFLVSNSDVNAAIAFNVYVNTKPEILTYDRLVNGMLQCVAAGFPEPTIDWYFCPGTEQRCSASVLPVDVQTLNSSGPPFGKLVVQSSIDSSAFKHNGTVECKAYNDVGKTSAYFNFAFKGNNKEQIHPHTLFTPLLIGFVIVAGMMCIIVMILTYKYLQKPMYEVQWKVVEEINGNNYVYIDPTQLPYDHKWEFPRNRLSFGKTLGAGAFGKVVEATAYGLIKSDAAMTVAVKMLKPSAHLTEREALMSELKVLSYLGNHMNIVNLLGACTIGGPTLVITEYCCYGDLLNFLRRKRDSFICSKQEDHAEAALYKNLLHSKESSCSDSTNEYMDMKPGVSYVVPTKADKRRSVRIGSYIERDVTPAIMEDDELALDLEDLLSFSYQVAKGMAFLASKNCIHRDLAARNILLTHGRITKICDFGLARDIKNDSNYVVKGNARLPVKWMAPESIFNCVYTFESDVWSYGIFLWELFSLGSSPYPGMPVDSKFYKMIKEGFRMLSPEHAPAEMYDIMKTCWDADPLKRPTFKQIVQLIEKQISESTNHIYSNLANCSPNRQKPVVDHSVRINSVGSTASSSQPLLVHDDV

Mus musculus [16] = test: In vivo inhibition of mTORC1-mediated phosphorylation of pS6 at (serine 240/244) in human PC3 cells xenografted into athymic nude mouse at 100 mg/kg, po after 16 hrs by Western blotting analysis relative to control; format: functional; conditions: PC-3, 16 h
Procedure, shortened: (§3)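 PC-3 cells grown in DMEM with 20% FBS were implanted subcutaneously at 3 × 10^6 cells in ice-cold HBSS into the hindflank of 5−8 week old male nude mice. At tumor size 200−500 mg, mice received a single oral dose of 100 mg/kg. Plasma and tumors were collected at 1, 4, 8, 16, 24 and 32 h. Tumor lysates from each group (n = 5) were pooled. Phospho-proteins were quantified by Western blot and normalized to α-tubulin.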

Mus musculus [17] = test: In vivo inhibition of mTORC1-mediated phosphorylation of pS6 at (serine 240/244) in human PC3 cells xenografted into athymic nude mouse at 100 mg/kg, po after 8 hrs by Western blotting analysis relative to control; format: functional; conditions: PC-3, 8 h; procedure, shortened: as §3
Mus musculus [18] = test: In vivo inhibition of mTORC2-mediated phosphorylation of AKT at serine 473 in human PC3 cells xenografted into athymic nude mouse at 100 mg/kg, po after 32 hrs by Western blotting analysis relative to control; format: functional; conditions: PC-3, 32 h; procedure, shortened: as §3
Mus musculus [19] = test: In vivo inhibition of mTORC2-mediated phosphorylation of AKT at serine 473 in human PC3 cells xenografted into athymic nude mouse at 100 mg/kg, po after 8 hrs by Western blotting analysis relative to control; format: functional; conditions: PC-3, 8 h; procedure, shortened: as §3
Mus musculus [20] = test: In vivo inhibition of mTORC2-mediated phosphorylation of AKT at serine 473 in human PC3 cells xenografted into athymic nude mouse at 100 mg/kg, po after 4 hrs by Western blotting analysis relative to control; format: functional; conditions: PC-3, 4 h; procedure, shortened: as §3
Mus musculus [21] = test: Inhibition of mTORC2-mediated phosphorylation of AKT at serine 473 in human PC3 cells xenografted into athymic nude mouse at 100 mg/kg, po after 1 hr by Western blotting analysis relative to control; format: functional; conditions: PC-3, 1 h
Procedure, shortened: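 PC-3 cells (3 × 10^6, in ice-cold HBSS) were implanted subcutaneously in the hindflank of 5–8 week old male nude mice. At 200–500 mg tumour size, mice received a single oral dose. Tumours were collected at set times after dosing, homogenised and pooled per group (n=5). pAKT S473 was measured by Western blot and normalised to α-tubulin.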

Work on `Cc1c(C(=O)N2CCOc3ccc(-c4ccc(N)nc4)cc3C2)ccc(S(C)(=O)=O)c1F` yielded an inhibition in vivo at 100 mg/kg (Mus musculus [1]) of 3%, an inhibition in vivo at 100 mg/kg (Mus musculus [2]) of -17% and an inhibition in vivo at 100 mg/kg (Mus musculus [3]) of 36%. The inhibition in vivo at 100 mg/kg (Mus musculus [4]) was 89%, the inhibition in vivo at 100 mg/kg (Mus musculus [5]) was 87% and the concentration at 24 h [6] was 0.11 µM. It also gave a concentration at 8 h [7] of 26.7 µM, a concentration at 4 h [8] of 21.3 µM and a bioavailability [9] of 31.4%. It also gave a half-life [10] of 6.11 h, a half-life [11] of 1.35 h and an AUC(0-inf) [12] of 11 µM·h. For the same compound, the Cmax [13] was 2.28 µM, the Activity (MCF7) was 22% and the fraction unbound at 5 µM [14] was 0.14. It also gave an INH (Cytochrome P450 2C9) of 10.6 µM, an INH (Cytochrome P450 3A4) of 24.6 µM and an IC50 [15] greater than 3.5 µM. The inhibition in vivo at 100 mg/kg (Mus musculus [16]) was 71%, the inhibition in vivo at 100 mg/kg (Mus musculus [17]) was 91% and the inhibition in vivo at 100 mg/kg (Mus musculus [18]) was 10%. The inhibition in vivo at 100 mg/kg (Mus musculus [19]) was 83%, the inhibition in vivo at 100 mg/kg (Mus musculus [20]) was 81% and the inhibition in vivo at 100 mg/kg (Mus musculus [21]) was 88%.
